Reference: ChEMBL document CHEMBL1250523, “Synthesis and biological activities of new di- and trimeric quinoline derivatives” (Bioorg Med Chem, 2010)

How the values were obtained:
Assay type in all cases: protein assay
[1] = molecular target: Bcl-xL/Bcl-2-binding component 3 (Homo sapiens, UniProt Q07817+Q9BXH1); assay: Inhibition of GST-tagged Bcl-xl/FITC-conjugated PUMA interaction by fluorescence polarisation assay
[2] = molecular target: Bcl-xL/BAK (Homo sapiens, UniProt Q07817); assay: Inhibition of GST-tagged […]/FITC-conjugated Bak interaction by fluorescence polarisation assay
Bcl-xL/BAK, sequence (Q07817 whole entry): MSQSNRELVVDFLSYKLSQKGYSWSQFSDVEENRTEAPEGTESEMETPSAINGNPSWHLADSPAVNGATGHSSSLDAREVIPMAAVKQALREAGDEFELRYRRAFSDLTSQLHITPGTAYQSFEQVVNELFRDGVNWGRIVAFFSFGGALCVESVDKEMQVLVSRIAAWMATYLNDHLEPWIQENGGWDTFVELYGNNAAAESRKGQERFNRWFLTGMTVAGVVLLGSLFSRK
Bcl-xL/BAK, sequence (Q16611 whole entry, further chain): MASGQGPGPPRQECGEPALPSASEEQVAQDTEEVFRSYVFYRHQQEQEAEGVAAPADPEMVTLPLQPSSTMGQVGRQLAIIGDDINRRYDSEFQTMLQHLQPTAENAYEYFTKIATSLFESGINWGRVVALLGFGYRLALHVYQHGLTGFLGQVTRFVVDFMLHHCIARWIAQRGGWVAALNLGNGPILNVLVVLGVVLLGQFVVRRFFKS

[3] = molecular target: Bcl-xL/BAX (Homo sapiens, UniProt Q07812+Q07817); assay: Inhibition of GST-tagged Bcl-xl/FITC-conjugated Bax interaction by fluorescence polarisation assay
Bcl-xL/BAX, sequence (Q07817 whole entry, the tested form may be a part): as the sequence (Q07817 whole entry) above
Bcl-xL/BAX, sequence (Q07812 whole entry, the tested form may be a part): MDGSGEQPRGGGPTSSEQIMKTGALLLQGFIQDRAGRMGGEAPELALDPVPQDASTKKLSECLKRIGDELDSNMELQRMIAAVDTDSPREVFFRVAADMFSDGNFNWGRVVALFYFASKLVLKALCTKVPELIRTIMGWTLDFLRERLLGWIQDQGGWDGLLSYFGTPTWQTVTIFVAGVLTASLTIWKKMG

[4] = molecular target: Bcl-xL/BH3-interacting domain death agonist (Homo sapiens, UniProt Q07817); assay: Inhibition of GST-tagged Bcl-xl/FITC-conjugated Bid interaction by fluorescence polarisation assay
Bcl-xL/BH3-interacting domain death agonist, sequence (Q07817 whole entry, the tested form may be a part): as the sequence (Q07817 whole entry) above
Bcl-xL/BH3-interacting domain death agonist, sequence (P55957 whole entry, further chain, the tested form may be a part): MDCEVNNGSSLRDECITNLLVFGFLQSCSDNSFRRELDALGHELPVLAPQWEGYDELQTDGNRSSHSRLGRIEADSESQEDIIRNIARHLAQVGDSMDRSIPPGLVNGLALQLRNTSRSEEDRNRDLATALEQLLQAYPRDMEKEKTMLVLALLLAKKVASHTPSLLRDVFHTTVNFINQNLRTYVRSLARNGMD

[5] = molecular target: Bcl-xL/Bcl-2-like protein 11 (Homo sapiens, UniProt Q07817); assay: Inhibition of GST-tagged Bcl-xl/FITC-conjugated Bim interaction by fluorescence polarisation assay
Bcl-xL/Bcl-2-like protein 11, sequence (Q07817 whole entry): as the sequence (Q07817 whole entry) above
Bcl-xL/Bcl-2-like protein 11, sequence (O43521 whole entry, further chain): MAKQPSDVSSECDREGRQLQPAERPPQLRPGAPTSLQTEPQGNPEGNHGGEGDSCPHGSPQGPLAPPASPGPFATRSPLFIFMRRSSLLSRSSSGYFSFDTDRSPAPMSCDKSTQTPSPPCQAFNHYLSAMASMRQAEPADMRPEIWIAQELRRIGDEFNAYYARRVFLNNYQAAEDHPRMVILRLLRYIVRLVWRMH

[6] = molecular target: Apoptosis regulator BAX/Bcl-2-related protein A1 (Homo sapiens, UniProt Q07812+Q16548); assay: Inhibition of GST-tagged Bfl-1/FITC-conjugated Bax interaction by fluorescence polarisation assay
Apoptosis regulator BAX/Bcl-2-related protein A1, sequence (Q07812 whole entry, the tested form may be a part): as the sequence (Q07812 whole entry, the tested form may be a part) above
Apoptosis regulator BAX/Bcl-2-related protein A1, sequence (Q16548 whole entry, the tested form may be a part): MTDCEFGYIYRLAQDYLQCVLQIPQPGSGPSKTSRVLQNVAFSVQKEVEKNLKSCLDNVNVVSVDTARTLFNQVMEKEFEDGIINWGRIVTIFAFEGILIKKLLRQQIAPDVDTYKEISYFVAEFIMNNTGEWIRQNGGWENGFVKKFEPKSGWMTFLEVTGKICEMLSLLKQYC
Method in brief: (§1)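 Recombinant GST-fused anti-apoptotic protein (Bcl-xl, Bcl-2, Bfl-1 or Mcl-1, each lacking its C-terminal tail) at 100 nM, incubated in the dark with 15 nM N-terminally FITC-labelled BH3 peptide (Bak, Bax, Bid or Bim) and a range of compound concentrations. Fluorescence polarisation was read, and IC50 was derived from the concentration-response curve.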

[7] = molecular target: Apoptosis regulator BAX/Bcl-2 (Homo sapiens, UniProt P10415+Q07812); assay: Inhibition of GST-tagged Bcl-2/FITC-conjugated Bax interaction by fluorescence polarisation assay; method in brief: as §1
Apoptosis regulator BAX/Bcl-2, sequence (P10415 whole entry): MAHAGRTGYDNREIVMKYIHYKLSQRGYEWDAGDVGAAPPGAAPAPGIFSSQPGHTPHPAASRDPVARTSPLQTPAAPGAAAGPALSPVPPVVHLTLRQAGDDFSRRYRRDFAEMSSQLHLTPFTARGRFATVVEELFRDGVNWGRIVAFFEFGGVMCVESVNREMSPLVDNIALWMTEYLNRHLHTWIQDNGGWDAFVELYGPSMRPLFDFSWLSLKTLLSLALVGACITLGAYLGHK
Apoptosis regulator BAX/Bcl-2, sequence (Q07812 whole entry): as the sequence (Q07812 whole entry, the tested form may be a part) above

[8] = molecular target: Apoptosis regulator BAX/Induced myeloid leukemia cell differentiation protein Mcl-1 (Homo sapiens, UniProt Q07812+Q07820); assay: Inhibition of GST-tagged Mcl-1/FITC-conjugated Bax interaction by fluorescence polarisation assay; method in brief: as §1
Apoptosis regulator BAX/Induced myeloid leukemia cell differentiation protein Mcl-1, sequence (Q07820 whole entry): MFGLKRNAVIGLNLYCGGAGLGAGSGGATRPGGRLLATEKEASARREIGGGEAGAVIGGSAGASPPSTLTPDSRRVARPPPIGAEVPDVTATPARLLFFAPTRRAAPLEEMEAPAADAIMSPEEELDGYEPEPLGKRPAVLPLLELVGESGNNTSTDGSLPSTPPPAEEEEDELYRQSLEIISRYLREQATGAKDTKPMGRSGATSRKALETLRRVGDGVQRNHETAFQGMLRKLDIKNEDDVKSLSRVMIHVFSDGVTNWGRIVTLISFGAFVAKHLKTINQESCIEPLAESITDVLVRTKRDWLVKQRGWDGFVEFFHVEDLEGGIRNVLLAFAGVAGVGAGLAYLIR
Apoptosis regulator BAX/Induced myeloid leukemia cell differentiation protein Mcl-1, sequence (Q07812 whole entry): as the sequence (Q07812 whole entry, the tested form may be a part) above

Bcl-xL/Bcl-2-binding component 3, sequence (Q07817 whole entry): as the sequence (Q07817 whole entry) above
Bcl-xL/Bcl-2-binding component 3, sequence (Q9BXH1 whole entry): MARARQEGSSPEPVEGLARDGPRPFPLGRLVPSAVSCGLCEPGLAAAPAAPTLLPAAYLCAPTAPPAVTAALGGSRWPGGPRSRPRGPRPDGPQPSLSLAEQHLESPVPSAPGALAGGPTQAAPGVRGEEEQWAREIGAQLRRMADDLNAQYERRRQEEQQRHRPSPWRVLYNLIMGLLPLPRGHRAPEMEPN

Row | SMILES | IC50 [1] [µM] | IC50 [2] [µM] | IC50 [3] [µM] | IC50 [4] [µM] | IC50 [5] [µM] | IC50 [6] [µM] | IC50 [7] [µM] | IC50 [8] [µM]
1 | CCOc1nc2ccccc2cc1-c1cc(C(C)C)c2cc(-c3cc(C(C)C)c4ccc(OC)nc4c3)c(OC)nc2c1 | 54 | 74 | 243 | 21 | 47 |  |  | 
2 | COc1ccc2c(CC(C)C)cc(-c3cc4c(C(C)C)cccc4nc3OC)cc2n1 | > 1000 | > 1000 | > 1000 | > 1000 | 29 |  |  | 
3 | CCC(C)c1cc(-c2cc3c(CC(C)C)cc(-c4cc5c(C(C)C)cccc5nc4OC)cc3nc2OC)cc2nc(OC)ccc12 (racemic) | 42 | 25 | 26 | 27 | 92.5 | 68 | 43 | 45.5
